According to ChEMBL document CHEMBL4330063, “New naphthopyran analogues of LY290181 as potential tumor vascular-disrupting agents” (Eur J Med Chem, 2019):
Activity calls are given as the source filed them. The calls are words filed in the database; no cut-off is given here.

Legend:
518A2 [1] = test: Antiproliferative activity against human 518A2 cells after 72 hrs by MTT assay; format: functional, cell-based; settings: for IC50: 518A2, 72 h
Outline: (§1)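 MTT read-out after 72 h of continuous exposure. Viability is expressed as percentage of viable cells relative to untreated controls. IC50 comes from dose-response curves. Values are means±SD of four independent experiments (two for some entries). DMSO was below 1%, with vehicle controls at equal DMSO. Precipitation was excluded spectrometrically and microscopically.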

A2780 = test: Antiproliferative activity against human A2780 cells after 72 hrs by SRB assay; format: functional, cell-based; settings: A2780, 72 h
Outline: (§2)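 Ovarian A2780 and cisplatin-resistant A2780cis cells were exposed for 72 h and stained with SRB. IC50 comes from dose-response curves, as means±SD of three independent experiments. Final DMSO was below 1%, with matched vehicle controls.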

HT-29 [2] = test: Antiproliferative activity against human HT-29 cells after 72 hrs by MTT assay; format: functional, cell-based; settings: HT-29, 72 h; outline: as §1
[3] = Antiproliferative activity against human A2780cis cells after 72 hrs by SRB assay; format: functional, cell-based; outline: as §2
Chorioallantoic membrane [4] = test: Antiangiogenic activity in Leghorn chicken embryo chorioallantoic membrane assessed as effect on blood vessel length at 5 nmol after 6 hrs by light microscopic analysis; format: functional, tissue-based; settings: Gallus gallus
Outline: (§3)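 Fertilized chicken eggs, CAM assay. Compound was applied topically into a small silicon foil ring placed on the CAM. The membrane and its extraembryonal blood vessels were monitored over 24 h, with observations at 6 h and 24 h post application.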

518A2 [5] = test: Induction of cell cycle arrest in human 518A2 cells; format: functional, cell-based
Chorioallantoic membrane [6] = test: Antiangiogenic activity in Leghorn chicken embryo chorioallantoic membrane assessed as induction of hemorrhages at 5 nmol after 24 hrs by light microscopic analysis; format: functional, tissue-based; settings: Gallus gallus; outline: as §3
HT-29 [7] = test: Cell cycle arrest in human HT-29 cells assessed as accumulation of cells at G1 phase at 250 nM after 24 hrs by propidium iodide staining-based flow cytometric analysis (reference value: 75.1 +/- 1.1%); format: functional
HT-29 [8] = test: Cell cycle arrest in human HT-29 cells assessed as accumulation of cells at sub G1 phase at 250 nM after 24 hrs by propidium iodide staining-based flow cytometric analysis (reference value: 1.2 +/- 0.3%); format: functional
HT-29 [9] = test: Cell cycle arrest in human HT-29 cells assessed as accumulation of cells at G2/M phase at 350 nM after 24 hrs by propidium iodide staining-based flow cytometric analysis (reference value: 11.4 +/- 1.4%); format: functional
518A2 [10] = test: Induction of apoptosis in human 518A2 cells assessed as accumulation at subG1 phase; format: functional, cell-based
HT-29 [11] = test: Cell cycle arrest in human HT-29 cells assessed as accumulation of cells at G1 phase at 100 nM after 24 hrs by propidium iodide staining-based flow cytometric analysis (reference value: 75.1 +/- 1.1%); format: functional
HT-29 [12] = test: Cell cycle arrest in human HT-29 cells assessed as accumulation of cells at G2/M phase after 24 hrs by propidium iodide staining-based flow cytometric analysis; format: functional
EA.hy 926 = test: Antiproliferative activity against human EAhy926 cells after 72 hrs by MTT assay; format: functional, cell-based; settings: EA.hy 926, 72 h; outline: as §1
HT-29 [13] = test: Cell cycle arrest in human HT-29 cells assessed as accumulation of cells at sub G1 phase at 350 nM after 24 hrs by propidium iodide staining-based flow cytometric analysis (reference value: 1.2 +/- 0.3%); format: functional
HT-29 [14] = test: Cell cycle arrest in human HT-29 cells assessed as accumulation of cells at G1 phase at 350 nM after 24 hrs by propidium iodide staining-based flow cytometric analysis (reference value: 75.1 +/- 1.1%); format: functional
HT-29 [15] = test: Cell cycle arrest in human HT-29 cells assessed as accumulation of cells at S phase at 250 nM after 24 hrs by propidium iodide staining-based flow cytometric analysis (reference value: 12.3 +/- 0.4%); format: functional
Chorioallantoic membrane [16] = test: Antiangiogenic activity in Leghorn chicken embryo chorioallantoic membrane assessed as induction of hemorrhages at 5 nmol after 6 hrs by light microscopic analysis; format: functional, tissue-based; settings: Gallus gallus; outline: as §3
HT-29 [17] = test: Cell cycle arrest in human HT-29 cells assessed as accumulation of cells at S phase at 350 nM after 24 hrs by propidium iodide staining-based flow cytometric analysis (reference value: 12.3 +/- 0.4%); format: functional
Chorioallantoic membrane [18] = test: Antiangiogenic activity in Leghorn chicken embryo chorioallantoic membrane assessed as disruption of smaller blood vessels at 5 nmol after 24 hrs by light microscopic analysis; format: functional, tissue-based; settings: Gallus gallus; outline: as §3
Chorioallantoic membrane [19] = test: Antiangiogenic activity in Leghorn chicken embryo chorioallantoic membrane assessed as reduction in blood vessel area at 5 nmol after 6 hrs by light microscopic analysis relative to control; format: functional, tissue-based; settings: Gallus gallus
Outline: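 The CAM assay was run with topical application into a silicon foil ring atop the CAM of fertilized chicken eggs. Area covered by blood vessels was quantified by fractal analysis relative to control.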

[20] = Antiproliferative activity against human KB-V1/Vbl cells after 72 hrs by MTT assay; format: functional, cell-based; outline: as §1
HT-29 [21] = test: Cell cycle arrest in human HT-29 cells assessed as accumulation of cells at G2/M phase at 100 nM after 24 hrs by propidium iodide staining-based flow cytometric analysis (reference value: 11.4 +/- 1.4%); format: functional
Chorioallantoic membrane [22] = test: Antiangiogenic activity in Leghorn chicken embryo chorioallantoic membrane assessed as disruption of smaller blood vessels at 5 nmol after 6 hrs by light microscopic analysis; format: functional, tissue-based; settings: Gallus gallus; outline: as §3
HT-29 [23] = test: Cell cycle arrest in human HT-29 cells assessed as accumulation of cells at G2/M phase at 250 nM after 24 hrs by propidium iodide staining-based flow cytometric analysis (reference value: 11.4 +/- 1.4%); format: functional
PANC-1 = test: Antiproliferative activity against human PANC1 cells after 72 hrs by MTT assay; format: functional, cell-based; settings: PANC-1, 72 h; outline: as §1
HCT-116 = test: Antiproliferative activity against human HCT116 cells after 72 hrs by MTT assay; format: functional, cell-based; settings: HCT-116, 72 h; outline: as §1
HT-29 [24] = test: Cell cycle arrest in human HT-29 cells assessed as accumulation of cells at sub G1 phase at 100 nM after 24 hrs by propidium iodide staining-based flow cytometric analysis (reference value: 1.2 +/- 0.3%); format: functional
[25] = Antiproliferative activity against human MCF7/Topo cells after 72 hrs by MTT assay; format: functional, cell-based; outline: as §1
Chorioallantoic membrane [26] = test: Antiangiogenic activity in Leghorn chicken embryo chorioallantoic membrane assessed as reduction in diameter of main blood vessel at 5 nmol after 24 hrs by light microscopic analysis; format: functional, tissue-based; settings: Gallus gallus; outline: as §3
DLD-1 = test: Antiproliferative activity against human DLD1 cells after 72 hrs by MTT assay; format: functional, cell-based; settings: DLD-1, 72 h; outline: as §1
HT-29 [27] = test: Cell cycle arrest in human HT-29 cells assessed as accumulation of cells at S phase at 100 nM after 24 hrs by propidium iodide staining-based flow cytometric analysis (reference value: 12.3 +/- 0.4%); format: functional

## N#CC1=C(N)Oc2c(ccc3ccccc23)C1c1cccc(S(F)(F)(F)(F)F)c1 (stereo unspecified)
518A2 [1]
  Activity: Dose-dependent effect
  IC50: 505 nM
A2780
  IC50: 188 nM
HT-29 [2]
  IC50: 570 nM
[3]
  IC50: 265 nM

## COc1cc(C2C(C#N)=C(N)Oc3c2ccc2ccccc32)ccc1OCc1ccccc1 (stereo unspecified)
518A2 [1]
  Activity: Dose-dependent effect
  IC50: 1660 nM
A2780
  IC50: 2150 nM
HT-29 [2]
  IC50: 5820 nM
[3]
  IC50: 2340 nM

## N#CC1=C(N)Oc2c(cc(Cl)c3ccccc23)C1c1cccc(C#N)c1 (stereo unspecified)
Chorioallantoic membrane [4]
  Activity: inactive
518A2 [5]
  Activity: inactive
Chorioallantoic membrane [6]
  Activity: inactive
HT-29 [7]
  Activity: 22.2%
HT-29 [8]
  Activity: 27.8%
518A2 [1]
  Activity: Dose-dependent effect
  IC50: 60.5 nM
HT-29 [9]
  Activity: 51.6%
518A2 [10]
  Activity: Active
HT-29 [11]
  Activity: 51.7%
HT-29 [12]
  Activity: Dose-dependent effect
EA.hy 926
  IC50: 78.6 nM
HT-29 [13]
  Activity: 27%
HT-29 [14]
  Activity: 13%
A2780
  IC50: 49.9 nM
HT-29 [15]
  Activity: 9.1%
Chorioallantoic membrane [16]
  Activity: Active
HT-29 [17]
  Activity: 8.5%
Chorioallantoic membrane [18]
  Activity: inactive
Chorioallantoic membrane [19]
  Activity: inactive
[20]
  IC50: 55.9 nM
HT-29 [2]
  IC50: 67.3 nM
HT-29 [21]
  Activity: 12.3%
Chorioallantoic membrane [22]
  Activity: Active
HT-29 [23]
  Activity: 40.9%
PANC-1
  IC50: 54.9 nM
HCT-116
  IC50: 73.5 nM
[3]
  IC50: 56.7 nM
HT-29 [24]
  Activity: 19.8%
[25]
  IC50: 58.1 nM
Chorioallantoic membrane [26]
  Activity: Active
DLD-1
  IC50: 69.4 nM
HT-29 [27]
  Activity: 16.1%

## N#CC1=C(N)Oc2c(cc(Cl)c3ccccc23)C1c1ccc(C#N)cc1 (stereo unspecified)
518A2 [1]
  Activity: Dose-dependent effect
  IC50: 753 nM
A2780
  IC50: 1440 nM
HT-29 [2]
  IC50: 1590 nM
[3]
  IC50: 1410 nM

## CSc1ccc(C2C(C#N)=C(N)Oc3c2cc(Cl)c2ccccc32)cc1 (stereo unspecified)
518A2 [1]
  Activity: Dose-dependent effect
  IC50: 1350 nM
A2780
  IC50: 1070 nM
HT-29 [2]
  IC50: 1540 nM
[3]
  IC50: 1290 nM

## COc1c(Br)cc(C2C(C#N)=C(N)Oc3c2cc(Cl)c2ccccc32)cc1Br (stereo unspecified)
518A2 [1]
  Activity: Dose-dependent effect
  IC50: 144 nM
A2780
  IC50: 160 nM
HT-29 [2]
  IC50: 188 nM
[3]
  IC50: 168 nM

## N#CC1=C(N)Oc2c(cc(Cl)c3ccccc23)C1c1cc(F)cc(F)c1 (stereo unspecified)
Chorioallantoic membrane [4]
  Activity: inactive
518A2 [5]
  Activity: inactive
Chorioallantoic membrane [6]
  Activity: inactive
HT-29 [7]
  Activity: 3%
HT-29 [8]
  Activity: 4.5%
518A2 [1]
  Activity: Dose-dependent effect
  IC50: 24.1 nM
HT-29 [9]
  Activity: 90.3%
518A2 [10]
  Activity: Active
HT-29 [11]
  Activity: 52%
HT-29 [12]
  Activity: Dose-dependent effect
EA.hy 926
  IC50: 67.8 nM
HT-29 [13]
  Activity: 3.5%
HT-29 [14]
  Activity: 1.6%
A2780
  IC50: 104 nM
HT-29 [15]
  Activity: 2.3%
Chorioallantoic membrane [16]
  Activity: Active
HT-29 [17]
  Activity: 2.2%
Chorioallantoic membrane [18]
  Activity: inactive
Chorioallantoic membrane [19]
  Activity: inactive
[20]
  IC50: 92 nM
HT-29 [2]
  IC50: 102 nM
HT-29 [21]
  Activity: 25%
Chorioallantoic membrane [22]
  Activity: Active
HT-29 [23]
  Activity: 90.3%
PANC-1
  IC50: 92.7 nM
HCT-116
  IC50: 91 nM
[3]
  IC50: 155 nM
HT-29 [24]
  Activity: 3.3%
[25]
  IC50: 79.8 nM
Chorioallantoic membrane [26]
  Activity: Active
DLD-1
  IC50: 98.4 nM
HT-29 [27]
  Activity: 19.6%

## N#CC1=C(N)Oc2c(ccc3ccccc23)C1c1ccc(S(F)(F)(F)(F)F)cc1 (stereo unspecified)
518A2 [1]
  Activity: Dose-dependent effect
  IC50: 7130 nM
A2780
  IC50: 5160 nM
HT-29 [2]
  IC50: 9970 nM
[3]
  IC50: 5580 nM

## N#CC1=C(N)Oc2c(ccc3ccccc23)C1c1ccc(C#N)cc1 (stereo unspecified)
518A2 [1]
  Activity: Dose-dependent effect
  IC50: 939 nM
A2780
  IC50: 759 nM
HT-29 [2]
  IC50: 1230 nM
[3]
  IC50: 774 nM

## N#CC1=C(N)Oc2c(cc(Cl)c3ccccc23)C1c1cccc(Br)c1 (stereo unspecified)
518A2 [1]
  Activity: Dose-dependent effect
  IC50: 229 nM
A2780
  IC50: 155 nM
HT-29 [2]
  IC50: 245 nM
[3]
  IC50: 166 nM

## CSc1ccc(C2C(C#N)=C(N)Oc3c2ccc2ccccc32)cc1 (stereo unspecified)
518A2 [1]
  Activity: Dose-dependent effect
  IC50: 1980 nM
A2780
  IC50: 363 nM
HT-29 [2]
  IC50: 1100 nM
[3]
  IC50: 430 nM

## N#CC1=C(N)Oc2c(cc(Cl)c3ccccc23)C1c1ccccc1Cl (stereo unspecified)
518A2 [1]
  Activity: Dose-dependent effect
  IC50: 9910 nM
A2780
  IC50: 912 nM
HT-29 [2]
  IC50: 2030 nM
[3]
  IC50: 973 nM
